Published values collected from several papers.
Each line is one published result; the experiments were not run side by side.
EPHB2: Ephrin type-B receptor 2 (EPHB2, Homo sapiens, UniProt P29323)
ELANE: Neutrophil elastase (ELANE, Homo sapiens, UniProt P08246)
BACE1: Beta-secretase 1 (BACE1, Homo sapiens, UniProt P56817)
Delta-aminolevulinic acid dehydratase C162A/K59N: Delta-aminolevulinic acid dehydratase (Homo sapiens, UniProt P13716, C162A/K59N)
Ephx2: Bifunctional epoxide hydrolase 2 (Ephx2, Mus musculus, UniProt P34914)
SMARCA2 bromodomain: SWI/SNF-related matrix-associated actin-dependent regulator of chromatin subfamily A member 2, bromodomain (SMARCA2, Homo sapiens, UniProt P51531)
BRAF: Serine/threonine-protein kinase B-raf (BRAF, Homo sapiens, UniProt P15056)
RXFP3: Relaxin-3 receptor 1 (RXFP3, Homo sapiens, UniProt Q9NSD7)
SMUG1: SMUG1 (Homo sapiens, UniProt Q53HV7)
EGFR L858R/T790M: Epidermal growth factor receptor (EGFR, Homo sapiens, UniProt P00533, L858R/T790M)

SMILES	target	effect on	action	technique	pH	setting	IC50
Cc1ccc(NC(=O)c2ccc(C)c(C(F)(F)F)c2)cc1C#Cc1nn(C2CCC(O)CC2)c2ncnc(N)c12 (stereo not drawn)	EPHB2	enzyme activity	inhibitor	radiometric			33 nM
Nc1ncc2c(n1)-c1c([nH]c3ccc(-c4ccc(F)cc4)cc13)CCC2	Non-receptor tyrosine-protein kinase TYK2, JH2 (TYK2, Homo sapiens, UniProt P29597)	target engagement in cells		BRET			> 10000 nM
Cc1cccc(C(=O)n2ncc(=O)c3cc([N+](=O)[O-])ccc32)c1	ELANE	enzyme activity	inhibitor	fluorescence			260 nM
CC(C)(O)C1Cc2c(cc3occ(-c4ccc(O)cc4)c(=O)c3c2O)O1 (stereo not drawn)	BACE1	enzyme activity	inhibitor				> 90000 nM
O=C(O)Cc1ccccc1Nc1c(Cl)cccc1Cl	Delta-aminolevulinic acid dehydratase C162A/K59N	enzyme activity	inhibitor	absorbance	pH 8	with preincubation	9000 nM
CCC(C)(O)C(=O)N1CCC(NC(=O)Nc2ccc(OC(F)(F)F)c(F)c2)CC1 (stereo not drawn)	Ephx2	enzyme activity	inhibitor				13 nM
CCCS(=O)(=O)Nc1ccc(F)c(C(=O)c2c[nH]c3ncc(-c4ccc(CNC(=O)COCC(=O)NCc5ccc(-c6cnc7[nH]cc(C(=O)c8c(F)ccc(NS(=O)(=O)CCC)c8F)c7c6)cc5)cc4)cc23)c1F	Serine/threonine-protein kinase B-raf (BRAF, Homo sapiens, UniProt P15056, V600E)	enzyme activity	inhibitor	ELISA			~56 nM
O=C(O)c1ccccc1Nc1cccc(C(F)(F)F)c1	Delta-aminolevulinic acid dehydratase C162A/K59N	enzyme activity	inhibitor	absorbance	pH 8	with preincubation	2500 nM
Cc1ccc(COc2ccc3c(c2)NC(=C(C#N)C(=O)c2ccc(Cl)cc2Cl)NC3=O)cc1	Cytoplasmic dynein 2 heavy chain 1 (DYNC2H1, Homo sapiens, UniProt Q8NCM8)	ATPase activity	inhibitor				11000 nM
Cc1ncsc1-c1ccc(CNC(=O)[C@@H]2C[C@H](O)CN2C(=O)[C@@H](NC(=O)C2(F)CC2)C(C)(C)C)c(OCCOc2ccc(CN3CCN(c4cc(-c5ccccc5O)nnc4N)CC3)cc2)c1	SMARCA2 bromodomain	ligand displacement		TR-FRET			670 nM
C[C@]1(C(=O)[C@H](CC2CCCCC2)NC(=O)[C@@H]2COCCCCCC(=O)N3CCC[C@H]3C(=O)N2)CO1	Proteasome Macropain subunit MB1 (PSMB5, Homo sapiens, UniProt P28074)	enzyme activity	inhibitor	fluorescence			> 10000 nM
CCn1ncc2c1-c1cnc(N)c(c1)O[C@H](C)c1cc(F)ccc1-c1nn(C)nc1C2	Muscle, skeletal receptor tyrosine-protein kinase (MUSK, Homo sapiens, UniProt O15146)	enzyme activity	inhibitor	radiometric			44 nM
CC(C)(C)n1nc(-c2ccc3nc(OC4CC4)ccc3c2)c(C(N)=O)c1N	BRAF	cell-free assay					> 10000 nM
CC(C)C[C@H](NC(=O)[C@H](Cc1ccccc1)NC(=O)[C@@H](N)Cc1ccc(O)cc1)C(=O)N[C@@H](Cc1ccccc1)C(=O)N[C@@H](CCCNC(=N)N)C(=O)N1CCC[C@H]1C(=O)N[C@@H](CCCNC(=N)N)C(=O)N[C@@H](CC(N)=O)C(N)=O	Neuromedin-U receptor 2 (Mus musculus, UniProt Q8BZ39)	ligand displacement		radioligand		cell membranes	0.09 nM
Cc1cccc(C(=O)n2nc(Cl)c(=O)c3ccccc32)c1	ELANE	enzyme activity	inhibitor	fluorescence			970 nM
CCCCn1c(Sc2ccc(Cl)cc2Cl)nc2c(N)ncnc21	Endoplasmin (HSP90B1, Canis lupus familiaris, UniProt P41148)	ligand displacement		FP			800 nM
NCCCC[C@H](NC(=O)[C@@H]1CCCN1C(=O)[C@@H]1CSSC[C@H](N)C(=O)N[C@@H](Cc2ccc(O)cc2)C(=O)N[C@@H](Cc2ccccc2)C(=O)N[C@@H](CCC(N)=O)C(=O)N[C@@H](CC(N)=O)C(=O)N1)C(=O)NCC(N)=O	Vasopressin V2 receptor (AVPR2, Homo sapiens, UniProt P30518)	ligand displacement		radioligand		cell membranes	14 nM
O=C(Nc1ccc(-c2nc(-c3ccc(F)cc3)no2)cc1)C1CC(=O)N(Cc2cccnc2)C1 (stereo not drawn)	RXFP3	cAMP	antagonist	TR-FRET			2670 nM
O=C(Nc1ccc(Br)cc1)N1CCC(n2c(=O)[nH]c3c(Br)cccc32)CC1	SMUG1	enzyme activity	inhibitor				> 100000 nM
Nc1ncc(-c2nc(N3CCOCC3)nc(N3[C@@H]4CC[C@H]3COC4)n2)c(C(F)F)n1	Serine/threonine-protein kinase mTOR (MTOR, Homo sapiens, UniProt P42345)	ligand displacement		TR-FRET			21.3 nM
O=C(Nc1ccn(Cc2ccc(O)cc2C(F)(F)F)n1)c1c(F)cccc1F	Transient receptor potential cation channel subfamily V member 4 (TRPV4, Homo sapiens, UniProt Q9HBA0)	ion current	inhibitor				> 10000 nM
NS(=O)(=O)c1cc2c(cc1C(F)(F)F)NC(Cc1ccccc1)NS2(=O)=O (stereo not drawn)	Delta-aminolevulinic acid dehydratase C162A/K59N	enzyme activity	inhibitor	absorbance	pH 8	with preincubation	130000 nM
Cc1ccc(C(=O)Nc2ccc(Oc3cc4cnn(C)c4cc3-c3cn[nH]c3)c(F)c2)c(=O)n1-c1ccc(F)cc1	Proto-oncogene tyrosine-protein kinase ROS (ROS1, Homo sapiens, UniProt P08922)	phosphorylation in cells	inhibitor	western blot			170 nM

SMILES	target	effect on	action	technique	pH	setting	IC50
CC(O)C(C)C(=O)N1CCC(NC(=O)Nc2ccc(OC(F)(F)F)c(F)c2)CC1 (stereo not drawn)	Ephx2	enzyme activity	inhibitor				2.2 nM
CC(=O)N[C@H]1CSSC[C@@H](C(=O)N[C@@H](Cc2c[nH]c3ccccc23)C(N)=O)NC(=O)[C@@H](Cc2ccccc2)NC(=O)[C@H](CCCNC(=N)N)NC1=O	Melanocortin receptor 3 (MC3R, Homo sapiens, UniProt P41968)	ligand displacement		radioligand			420 nM
O=C(N/N=C/c1cccn1CCN1CCOCC1)Nc1cc2c(Nc3ccc(F)c(Cl)c3)ncnc2cc1O[C@H]1CCOC1	EGFR L858R/T790M	enzyme activity	inhibitor				16.7 nM
O=C(Nc1ccc(-c2nc(-c3ccc(C(F)(F)F)cc3)no2)cc1)C1CC(=O)N(Cc2cccnc2)C1 (stereo not drawn)	RXFP3	cAMP	antagonist	TR-FRET			2170 nM
COc1ccc2c(c1OCc1ccc(OC(F)(F)F)cc1)C[C@@H](C(=O)O)N(c1nc3ccc(F)cc3o1)C2	Type-1 angiotensin II receptor (AGTR1, Homo sapiens, UniProt P30556)	ligand displacement					> 10000 nM
COc1cc(NC(=O)N2CCC(n3c(=O)[nH]c4c(Br)cccc43)CC2)ccc1C	SMUG1	enzyme activity	inhibitor				> 100000 nM
Cc1ccccc1-c1noc(-c2ccc(NC(=O)C3CC(=O)N(Cc4cccnc4)C3)cc2)n1 (stereo not drawn)	RXFP3	cAMP	antagonist	TR-FRET			> 10000 nM
Cc1cccc(C(=O)Oc2cnnc3ccc([N+](=O)[O-])cc23)c1	ELANE	enzyme activity	inhibitor	fluorescence			590 nM
C=C(Cl)C(=O)Nc1cc(Nc2nc(N3CCOCC3)c3sccc3n2)c(OC)cc1N(C)CCN(C)C	EGFR L858R/T790M	enzyme activity	inhibitor	ELISA			63 nM
Oc1ccc(-c2nc(-c3ccncc3)c(-c3ccc(F)cc3)[nH]2)cc1	BRAF	cell-free assay	inhibitor				1130 nM
COc1ccc2c(c1)OC1Oc3cc(O)c(CC=C(C)C)c(O)c3C(=O)C21O (stereo not drawn)	BACE1	enzyme activity	inhibitor				91000 nM
C=CC(=O)Nc1cc(Nc2nccc(-c3cn(C4CC4)c4ccccc34)n2)c(OC)cc1N(C)CCN(C)C	Epidermal growth factor receptor (EGFR, Homo sapiens, UniProt P00533, L747S)	enzyme activity	inhibitor	TR-FRET			3.09 nM
CC(C)c1cc(NC(=O)Nc2ccc(F)c(F)c2)n(-c2ccccc2)n1	Kir3.1/Kir3.2 (Homo sapiens, UniProt P48051+P48549)	ion flux	inhibitor				2500 nM
COc1cc(NC(=O)N2CCC(n3c(=O)[nH]c4c(Br)cccc43)CC2)ccc1Cl	SMUG1	enzyme activity	inhibitor				> 100000 nM
CN1CCN(c2ccc(Nc3ncc4cc(C#N)c(=O)n(C5CCCC5)c4n3)cc2)CC1	EPHB2	enzyme activity	inhibitor				86.8 nM
Cc1ncsc1-c1ccc(CNC(=O)[C@@H]2C[C@H](O)CN2C(=O)[C@@H](NC(=O)C2(F)CC2)C(C)(C)C)c(OCCc2ccc(CN3CCN(c4cc(-c5ccccc5O)nnc4N)CC3)cc2)c1	SMARCA2 bromodomain	ligand displacement		TR-FRET			1300 nM
O=C1N[C@H](C(=O)O)CS1	Hydroxycarboxylic acid receptor 2 (HCAR2, Homo sapiens, UniProt Q8TDS4)	ligand displacement		radioligand		cell membranes	~900000 nM
CC[C@@H](C(=O)Nc1ccc(C(N)=O)c(F)c1)n1cc(OC)c(-c2cc(Cl)ccc2-n2cc(C(F)(F)F)nn2)cc1=O	Tissue-type plasminogen activator (PLAT, Homo sapiens, UniProt P00750)	enzyme activity	inhibitor				> 10000 nM
NC(=O)N/N=C/c1ccc([N+](=O)[O-])o1	Delta-aminolevulinic acid dehydratase C162A/K59N	enzyme activity	inhibitor	absorbance	pH 8	with preincubation	2100 nM
O=C(O)C1=CC(=C(c2ccc(O)c(C(=O)O)c2)c2ccc(O)c(C(=O)O)c2)C=CC1=O	DNA polymerase iota (Homo sapiens, UniProt Q9UNA4)	enzyme activity	inhibitor				99 nM
[N-]=[N+]=N[C@H](CC(=O)NO)Cc1ccc(O)cc1	Endoplasmic reticulum aminopeptidase 2 (ERAP2, Homo sapiens, UniProt Q6P179)	enzyme activity	inhibitor	fluorescence			59000 nM
COc1ccc2c(Oc3ccc4c(C(=O)Nc5ccccc5N)cccc4c3)ccnc2c1	BRAF	enzyme activity	inhibitor				> 500 nM
